Screening data as filed in PubChem.
An excerpt weighted towards active compounds, which were near 3.5% of everything screened.
Yeast life ext = compounds extending yeast replicative lifespan, primary screen, S. cerevisiae, OD615 | S. cerevisiae growth with nicotinamide; deaD strain in restrictive glucose medium | inhibition of the nicotinamide effect, % at 10 µM | 130,000 tested, 0.68% active;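 active = inhibition above a set limit, placed 3 SD over the median of all compounds, cut at about 26% in these data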;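 also: 0% = nicotinamide-treated wells and 100% = cells grown without nicotinamide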
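Test system: DeaD-strain S. cerevisiae / Buffer or medium: restrictive glucose medium / Also added: nicotinamide 1.5 mM / Doses: one concentration, 10 µM, DMSO 0.25% / Schedule: 48 h at 30 °C / Signal: OD615 measurement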
MT stabilize HCS = microtubule stabilizers in HeLa cells, primary screen, imaging, high-content imaging; HeLa tubulin immunostaining HCS, 24 h; share of cells brighter than vehicle mean+2SD; 200,000 tested, 0.83% active; AID 2205, 2009; % tubulin-high responders, % at 10 µM;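 active = plate Z-score above 3 for both tubulin-high and condensed-nucleus cell shares, with cell loss under 80%, at 10 µM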;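 also: anti alpha tubulin signal scored within the nucleus-defined area of each cell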
HMGR II inh = inhibitors of E. faecalis class II HMGR, primary screen, biochemical, Enterococcus faecalis. HMG-CoA reductase (Enterococcus faecalis, mvaE). purified E. faecalis HMGR, NADPH absorbance 340 nm kinetic. inhibition, % at 10 µM. 190,000 tested, 0.41% active;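 active = inhibition above a set limit, the median over all tested compounds plus 3 SD, cut at about 9.5% in these data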;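 also: enzyme runs in reverse so mevalonate oxidation gives rising NADPH absorbance; 0% = complete reaction with DMSO and 100% = background rate lacking mevalonate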
RAM inhibit = inhibitors of the yeast RAM network, primary screen, dse1pr::URA3 reporter, 5-FOA selection; S. cerevisiae dse1pr::URA3 reporter, 5-FOA growth OD615, 2 d; analog-sensitive cbk1-as2 kinase mutant strain; inhibition, % at 50 µM; 190,000 tested, 1.8% active; AID 868, 2007;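 active = inhibition above a set limit, 3 SD over mean compound inhibition, cut at about 8.4% in these data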;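 also: 0% = DMSO-only wells with no growth and 100% = 10 µM 1-NA-PP1 full growth; inhibition rescues growth on 5-FOA so higher OD means more RAM inhibition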
BB579 growth dn = growth inhibitors of yeast BB579 in restrictive medium, primary screen, yeast lifespan-shortening project, S. cerevisiae; OD615, 48 h; inhibition, % at 10 µM; 140,000 tested, 0.51% active;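 active = inhibition above a set limit, 3 SD over the mean compound inhibition, cut at about 44% in these data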
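System: DeaD yeast strain BB579; buffer or medium: CSMM-D dextrose restrictive medium; technique: OD at 615 nm; schedule: 4 h cell preincubation, 48 h compound exposure, 30 °C humidified; doses: single 10 µM dose; controls: amphotericin B 10 µg/mL, positive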
bCat nuc transl = modulators of beta-catenin nuclear translocation, primary screen, imaging, HeLa cells, immunofluorescence, high-content. 190,000 tested, 0.3% active. nuclear translocation activity, % at 5 µM. AID 1665, 2009;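 active = nuclear translocation activity above 50% at 5 µM, with a well cell count of 50 or more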;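 also: per-cell ratio of nuclear to cytoplasmic median beta-catenin stain intensity; plate controls were DMSO negative control for no effect and GSK-3 inhibitor IX positive control for full effect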
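Test system: human HeLa cells, native beta-catenin. Compound dosing: 5 µM primary single dose, 0.1% DMSO, 0.02–20 µM confirmation series. Incubation: compound exposure 24 h at 37°C. Detection: beta-catenin immunostaining with DAPI counterstain, 20x imaging, 6 fields/well. Read-out basis: Nuclear/cytoplasmic beta-catenin signal ratio, % activation.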
The depositor's hits bear a star; . = no result given.

SMILES	Yeast life ext	MT stabilize HCS	HMGR II inh	RAM inhibit	BB579 growth dn	bCat nuc transl
Cc1ccc(C2(c3ccc(C)cc3)CC2C(=O)Nc2ccc([N+](=O)[O-])cc2O)cc1 (stereo not drawn)	-6	2	-2	6	-38	9
CCc1nc(N2CCN(C(=O)c3ccco3)CC2)c2oc3ccccc3c2n1	-11	27*	-3	2	-2	14
Cc1nn2c(C(F)(F)F)cc(-c3ccc(Cl)cc3)nc2c1C(=O)N1CCOCC1	-6	2	17*	8	5	1
CCOCCCNC(=O)c1cc(C)nn1-c1ccccc1	0	4	-1	1	-66	0
COc1ccc(Br)cc1/C=C/C(=O)c1ccc(NC(C)=O)cc1	-7	8	5	7	-31	52*
CC(=O)C(Cc1ccc(Cl)nc1)(Cc1ccc(Cl)nc1)C(C)=O	.	3	10.0*	2	.	-2
O=C(O)c1ccccc1C(=O)NCCc1c(C(=O)O)[nH]c2ccc(F)cc12	.	.	.	.	.	-1
O=[N+]([O-])c1ccc(/C=N/Nc2nc(N3CCCCC3)nc(N3CCCCC3)n2)cc1	.	1	-6	2	.	-1
Brc1ccc(Nc2ncnc3[nH]ncc23)cc1	.	.	.	.	.	1
Cn1c(=O)c2c(nc(SCc3nn[nH]n3)n2Cc2ccccc2F)n(C)c1=O	-6	5	-4	10*	-21	.
O=C(Cn1nc(-c2ccccc2)c2ccccc2c1=O)Nc1ccc(O)cc1	.	.	.	.	.	1
N#Cc1c2ccc(O)cc2n2ccccc12	.	6	0	2	.	-5
N#Cc1c(NC(=O)c2ccccc2)sc2c1CCC2	-9	33*	-2	4	-35	.
COc1ccc2[nH]c(=O)c(CN(CC3CCCO3)C(=O)Nc3ccccc3OC)cc2c1 (stereo not drawn)	-22	40*	0	8	-28	2
COc1ccc2[nH]c(=O)c(CN(Cc3ccco3)C(=O)c3ccccc3)cc2c1	-17	4	-1	4	-61	-7
Cc1cccc(C(=O)N/N=C/c2cc(Br)c(Br)o2)c1	-1	11*	-3	1	-35	.
O=C(Nc1n[nH]c(C(F)(F)F)n1)C1CC1	.	1	-3	2	.	1
Cc1cc(NS(=O)(=O)c2ccc(CC(C)C)cc2)no1	50*	1	0	0	-39	-5
CC1c2ccsc2CCN1S(=O)(=O)c1cccs1 (stereo not drawn)	.	.	.	.	.	-1
Cc1cc(C(=O)N/N=C/c2cccc([N+](=O)[O-])c2O)n[nH]1	-3	8	0	3	44*	-1
Cc1c(/C=N\NC(=O)c2csc3ccccc23)cnn1C	-15	5	-2	3	7	.
COc1cc(C2C=C(c3cccs3)Nc3ncnn32)cc(OC)c1OC (stereo not drawn)	.	3	5	3	.	119*
CC(C)(C)c1ccc(NC(=O)COC(=O)C2(C)CC2(Cl)Cl)cc1 (stereo not drawn)	.	3	0	3	.	1
CCOC(=O)CNC(=O)CN1C(=O)CC(c2ccccc2)S(=O)(=O)c2ccccc21 (stereo not drawn)	.	3	11*	1	.	0
CCc1ccc(OCC(=O)NC(=S)Nc2ccc(Br)c(C)n2)cc1	.	2	0	4	.	1
SMILES	Yeast life ext	MT stabilize HCS	HMGR II inh	RAM inhibit	BB579 growth dn	bCat nuc transl
O=c1c2c(nc3nc(NCc4cccc5ccccc45)[nH]n13)CCC2	.	4	2	3	.	-2
O/N=C\c1ccccc1Oc1ccc(F)cc1	.	2	5	0	.	1
Cc1ccc(S(=O)(=O)N2CCC(=O)N(C(COCc3ccccc3)Cc3ccccc3)CC2)cc1 (stereo not drawn)	11	6	-2	5	-42	.
Cc1noc(/C=C/c2ccc(-c3ccccc3Cl)o2)c1[N+](=O)[O-]	-5	2	-3	8.9*	-37	-1
Cc1ccc2nc(C)cc(C(=O)OCC(=O)Nc3cccnc3Cl)c2c1	.	3	-4	3	.	-1
COc1cccc(/C=C2\SC(=S)N(CC3CCCO3)C2=O)c1 (stereo not drawn)	1	4	-4	8.6*	-20	3
NC(=O)C12CCCC(Br)(CCC1)C2	.	.	.	.	.	2
N#Cc1c(N)nc2c(c1-c1ccc3c(c1)OCO3)CCc1ccccc1-2	-6	26*	2	2	4	6
COc1cc(C2C3=C(Nc4ncnn42)c2ccccc2CC3)cc(OC)c1OC (stereo not drawn)	-7	18*	1	0	3	135*
Cc1nc(N2CCC(C)CC2)c2oc3ccccc3c2n1	-27	24*	0	0	-24	1
O=C(Oc1cc(=O)n2ccccc2n1)c1ccccc1	43*	2	-2	-1	-17	0
COc1ccc(/C=C2/C(=O)N(c3nc4ccccc4s3)N=C2CSc2ccc(Cl)cc2)cc1	7	3	1	6	-18	.
O=[N+]([O-])c1cccc(-c2noc(-c3cccs3)n2)c1	.	.	.	.	.	-1
COc1cccc(/C=C/C(=O)Nc2ccc(OC)nc2)c1	-9	3	-7	-1	0	0
O=C(CCc1ccc(Oc2cc([N+](=O)[O-])cc([N+](=O)[O-])c2)cc1)N1CCCCCC1	8	2	-3	6	-40	-4
COc1cccc(NC(=O)c2ccncc2)c1	-20	4	1	0	11	-5
COc1cccc(-c2c(C#N)c(SC)nc3cc(C)nn23)c1	.	.	.	.	.	1
O=[N+]([O-])c1ccc(Nc2nc(N/N=C\c3ccc4c(c3)OCO4)nc(N3CCCCC3)n2)cc1	13	1	-4	11*	-15	.
Cc1ccc(S(=O)(=O)N2CCC(=O)N(C(COCc3cccc(Cl)c3)C(C)C)CC2)cc1 (stereo not drawn)	4	2	-4	8.6*	-34	.
CC(Sc1nc(-c2ccccc2)cc(C(F)(F)F)n1)C(=O)Nc1sc2c(c1C#N)CCC2 (stereo not drawn)	1	3	3	10.0*	-31	0
CCOC(=O)c1c(NC(=O)CSc2nnc(Cc3ccccc3)o2)sc(C(C)=O)c1C	-9	3	3	9.0*	-35	2
Cc1ccc(/C=N/NC(=O)c2ccc(C(=O)N/N=C/c3ccc(C)s3)o2)s1	2	2	-2	10*	-73	.
COc1cc(C2Sc3ccccc3NC3=C2C(=O)OC3)cc(OC)c1OC (stereo not drawn)	.	40*	-1	0	-23	1
Cc1ccc(S(=O)(=O)N2CCC(=O)N(C(COCc3cccc(C)c3)C(C)C)CC2)cc1 (stereo not drawn)	6	3	-6	4	-40	.
CC(=O)[C@@]1(O)CC[C@H]2[C@@H]3CCC4=CC(=O)CC[C@]4(C)[C@H]3CC[C@@]21C	15	2	12*	0	-43	.
COCCN1Cc2cc3cc(C)ccc3nc2SC1=Nc1ccc(OC)cc1	.	3	-5	2	.	0
